Laboratory results published in PubChem BioAssay.
Active and inactive are the calls of the source.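 How the source made its calls, unless noted: active means compounds giving at least 50% inhibition in the cell-based MKP-3 phosphatase rescue imaging test; inactive means the rest.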

Tests used:
[1] = inhibitors of TNFa-induced NFkB p65 translocation, primary screen, imaging, HUVEC, MLSMR starter and 10KST1 sets (AID 438;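 active means inhibition above 20% together with a positive visual image hit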;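 further: compound added about 3h40 before a 20 min TNFalpha stimulation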;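 on inhibition: signal is the nuclear over cytoplasmic p65 intensity ratio per well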); conditions: HUVEC TNFa-induced p65 nuclear translocation; cell count: measured here: nuclei count (cytotoxicity indicator), at 2.08 µM; inhibition: at 2 µM, stronger effect = higher value, 0% TNFa-plus-vehicle, 100% no-TNFa wells
[2] = inhibitors of E-selectin induction by TNFa, primary screen, imaging, HUVEC, immunofluorescence, MLSMR starter and 10KST1 sets (AID 487;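 active means visually confirmed hit in the image check and inhibition above 20%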;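 on inhibition: signal is fraction of cell area covered by stained E-selectin grains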;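 on nuclei count: 100% = median nuclei count of all wells on the same plate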); conditions: HUVEC TNFalpha-induced E-selectin immunofluorescence imaging, at 2 µM; inhibition: stronger effect = higher value; nuclei count: measured here: cell number, toxicity
[3] = DUSP6 inhibitors restoring Erk phosphorylation by chemical complementation, primary imaging in DUSP6-transfected HeLa (AID 609); conditions: HeLa MKP-3 transfected, phospho-Erk imaging KS statistic, at 10 µM, cells stimulated with TPA for 15 min;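 on inhibition: phospho-Erk level distribution per well compared with pooled transfected vehicle control wells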
[4] = molecular target: Dual specificity protein phosphatase 6 (Homo sapiens) (UniProt Q16828); test: as above; conditions: HeLa MKP-3 transfected, phospho-Erk imaging KS statistic; at 10 µM; stronger effect = higher value; cells stimulated with TPA for 15 min
Sequence of Dual specificity protein phosphatase 6 (Homo sapiens) (Q16828 whole entry, looked up): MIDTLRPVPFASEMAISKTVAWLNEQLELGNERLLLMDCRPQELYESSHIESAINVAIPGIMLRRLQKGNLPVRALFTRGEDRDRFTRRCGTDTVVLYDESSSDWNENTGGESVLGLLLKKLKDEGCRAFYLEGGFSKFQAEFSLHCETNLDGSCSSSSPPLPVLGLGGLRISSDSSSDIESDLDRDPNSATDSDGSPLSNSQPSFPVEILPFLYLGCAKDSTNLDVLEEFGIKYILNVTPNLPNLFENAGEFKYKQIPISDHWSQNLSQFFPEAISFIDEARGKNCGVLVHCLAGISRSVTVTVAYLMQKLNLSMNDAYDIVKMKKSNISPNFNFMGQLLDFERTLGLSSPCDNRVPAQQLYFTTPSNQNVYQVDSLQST

[5] = molecular target: Voltage-gated potassium channel subunit beta-2 (Rattus norvegicus) (UniProt P62483); test: KvBeta enzyme negative modulators, primary screen, biochemical, NADPH fluorescence (AID 622;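 active means fluorescence slope higher than the sample average by over 3 SD, cut at about -0.22 in these data, passing the limit was not always enough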;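 further: slope of raw intensity against log time taken from 70 to 1610 s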); conditions: recombinant KvBeta, 4-cyanobenzaldehyde reduction, at 10 µM, stronger effect = higher value
Sequence of Voltage-gated potassium channel subunit beta-2 (Rattus norvegicus) (P62483 whole entry, looked up): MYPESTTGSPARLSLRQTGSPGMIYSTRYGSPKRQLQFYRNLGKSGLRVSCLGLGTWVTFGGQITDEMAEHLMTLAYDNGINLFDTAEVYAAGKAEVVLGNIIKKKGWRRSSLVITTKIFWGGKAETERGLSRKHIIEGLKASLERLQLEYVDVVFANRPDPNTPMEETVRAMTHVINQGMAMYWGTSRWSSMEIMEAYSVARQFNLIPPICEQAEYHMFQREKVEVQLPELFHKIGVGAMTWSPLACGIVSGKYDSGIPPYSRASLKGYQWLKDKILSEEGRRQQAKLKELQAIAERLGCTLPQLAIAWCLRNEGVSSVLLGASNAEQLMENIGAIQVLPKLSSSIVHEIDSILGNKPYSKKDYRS

[6] = molecular target: Voltage-gated potassium channel subunit beta-2 (Rattus norvegicus) (UniProt P62483); test: KvBeta positive modulators, primary screen, biochemical, NADPH fluorescence (AID 623;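 active means NADPH fluorescence slope more negative than the mean of all samples by about 3 SD, 99.7% confidence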;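 further: fluorescence intensity change per second fitted from 20 to 320 s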); conditions: Recombinant KvBeta, NADPH fluorescence decrease slope, 10 min; at 10 µM; stronger effect = lower value
[7] = molecular target: Muscarinic acetylcholine receptor M4 (Homo sapiens) (UniProt P08173); test: compounds altering M4/GIRK thallium flux, either direction, primary screen, M4 allosteric agonist project, cell-based, HEK293 M4/GIRK, BTC-AM (AID 625;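 active means fluorescence slope after compound addition differing from the mean of all tested samples at 99.7% confidence, mostly higher but some lower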;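 further: thallium influx through GIRK channels coupled to M4 in HEK293 cells with BTC-AM dye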); conditions: at 10 µM, actives lie on both sides
Sequence of Muscarinic acetylcholine receptor M4 (Homo sapiens) (P08173 whole entry, looked up): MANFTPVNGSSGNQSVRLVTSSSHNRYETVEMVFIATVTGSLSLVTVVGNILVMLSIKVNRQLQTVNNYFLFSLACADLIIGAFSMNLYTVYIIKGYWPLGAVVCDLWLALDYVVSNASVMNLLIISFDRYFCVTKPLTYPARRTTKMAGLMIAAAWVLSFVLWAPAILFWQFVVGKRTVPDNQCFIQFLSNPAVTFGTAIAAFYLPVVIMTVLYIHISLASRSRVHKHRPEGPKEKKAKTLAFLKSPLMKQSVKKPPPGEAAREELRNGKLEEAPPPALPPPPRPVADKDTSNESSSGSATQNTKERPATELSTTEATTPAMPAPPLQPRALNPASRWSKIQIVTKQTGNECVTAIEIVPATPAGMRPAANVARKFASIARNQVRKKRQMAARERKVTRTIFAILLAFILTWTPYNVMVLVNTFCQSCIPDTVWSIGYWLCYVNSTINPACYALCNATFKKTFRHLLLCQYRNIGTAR
How it was run: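 Material: M4/GIRK1/GIRK2 stable HEK293 cell line. Medium: pH 7.3 thallium assay buffer. Dosing: single compound concentration, 10 µM final. Schedule: 1 h dye loading, 2 min kinetic read. Measured by: kinetic fluorescence with BTC-AM dye. Read-out: post-addition slope, 15–24 s, of baseline-normalized fluorescence. Benchmarks: carbachol and DMSO controls.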

[8] = inhibitors of larval lipid processing in zebrafish, primary screen, whole organism, PED6 fluorescence, gall bladder and intestine (AID 686;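 active means a full or partial loss of lipid-probe fluorescence in the fish gall bladder, intestine or both, judged by eye; inactive means no fluorescence loss, or compound toxic to the fish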;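 further: larvae 5 to 7 days old with five fish per well; signal comes from phospholipase A2 cleavage of quenched PED6 carried via bile; overnight exposure to compound and PED6 before scoring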); conditions: Zebrafish larvae PED6 lipid processing, fluorescence scoring; screened at 20 µM (by protocol)
How it was run: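 System: live zebrafish larvae aged 5-7 days, whole organism; measure: graded gall bladder and intestinal fluorescence inhibition per well; incubation: overnight exposure; reagent: ingested quenched lipid PED6 at 100 nM; signal: By-eye fluorescence microscopy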

[9] = inhibitors of Chlamydomonas gravitaxis, primary screen, whole organism, Chlamydomonas reinhardtii, WT vs cilia-less mutant, absorbance, 96-well (AID 463189;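 active means inhibition at or above 50% relative to wild type and mutant plate controls; inactive means inhibition below 50%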;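 further: 0% = wild type cc124 cells in DMSO and 100% = ciliumless bld1 mutant cells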); conditions: OD600 absorbance, 2 days, at 10 µM, stronger effect = higher value
[10] = measured here: cell density z-score
[11] = measured here: nuclear c-Myc green intensity z-score
[12] = measured here: nuclear pErk red intensity z-score, stronger effect = higher value

SMILES | cell count [1] | inhibition [1] | inhibition [2] | nuclei count [2] [%] | z-score [3, 10] | z-score [3, 11] | z-score [3, 12] | inhibition [4] | fluorescence slope [5] | NADPH fluorescence slope [6] | fluorescence slope [7] | outcome [8] | inhibition [9]
CCOC(=O)CSc1nc(N)c(C(=O)Nc2ccc(N(C)C)cc2)s1 | 703 | -7% (inactive) | -123% (inactive) | 188 | -1.17 | 1.84 | -1.52 | 1.98% (inactive) | -0.46 (inactive) | -6.8e-05 (inactive) | 0.00383 (inactive) | active; weak signal in gallbladder and intestine | -7.12% (inactive)
CNc1oc(-c2cccs2)nc1C#N | 683 | -0.7% (inactive) | -2.1% (inactive) | 144 | 0.965 | 0.294 | 0.102 | 1.63% (inactive) | -0.0289 (inactive) | -2.3e-05 (inactive) | 0.00668 (inactive) | inactive | 7.4% (inactive)
CCCn1c(SCC#N)nc2c(c1=O)C1(CCCC1)Cc1ccccc1-2 | 547 | -1.4% (inactive) | -10.8% (inactive) | 185 | -0.545 | 0.717 | -0.241 | 3.97% (inactive) | -0.402 (inactive) | -3.9e-05 (inactive) | 0.00798 (inactive) | inactive | -14.9% (inactive)
COc1ccc(Nc2nnc(C)c3ccccc23)cc1C(N)=O | 616 | -2.5% (inactive) | -91.7% (inactive) | 152 | -0.473 | 0.976 | -0.605 | 3.49% (inactive) | -0.459 (inactive) | -0.000141 (inactive) | 0.00456 (inactive) | inactive | -4.27% (inactive)
CCC(NC(=O)Nc1nccs1)(C(F)(F)F)C(F)(F)F | 600 | -9% (inactive) | 21.5% (inactive) | 89 | 0.356 | 1.04 | -0.804 | -11.4% (inactive) | -0.475 (inactive) | -3.1e-05 (inactive) | 0.0066 (inactive) | inactive | -12.6% (inactive)
COc1ccccc1C(=O)NCC(=O)n1nc(C)cc1C | 542 | -13.5% (inactive) | -24% (inactive) | 146 | 0.666 | 0.744 | -0.112 | 19.8% (inactive) | -0.331 (inactive) | -5.1e-05 (inactive) | 0.0067 (inactive) | inactive | -1.54% (inactive)
Cn1c(NCc2ccccc2)nc2c1c(=O)n(Cc1ccccc1)c(=O)n2C | 694 | -5.5% (inactive) | -54.8% (inactive) | 172 | 0.899 | -0.674 | 1.21 | 5.95% (inactive) | -0.461 (inactive) | -8.2e-05 (inactive) | 0.00535 (inactive) | inactive | 6.49% (inactive)
CCCCCCOc1ccc(N2C(=O)CC(N3CCN(C(=O)c4ccco4)CC3)C2=O)cc1 (stereo not drawn) | 632 | 8.2% (inactive) | -105% (inactive) | 150 | 0.106 | -0.155 | -0.8 | 10.1% (inactive) | -0.487 (inactive) | -3.5e-05 (inactive) | 0.00531 (inactive) | inactive | 5.01% (inactive)
O=C1c2ccccc2-c2onc3ccc(NCc4ccco4)c1c23 | 705 | -2.6% (inactive) | -23.9% (inactive) | 118 | 0.599 | -0.783 | 0.692 | 10.9% (inactive) | -0.14 (inactive) | 1.2e-05 (inactive) | 0.000102 (inactive) | active; no signal in gallbladder and intestine | -2.14% (inactive)
Cc1nc2c(c(N3CCOCC3)n1)OCC(=O)N2 | 562 | -5.6% (inactive) | -63.7% (inactive) | 132 | -1.14 | 0.329 | 1.34 | -4.59% (inactive) | -0.454 (inactive) | -9.1e-05 (inactive) | 0.00529 (inactive) | inactive | 31.8% (inactive)
CN=C(c1ccco1)n1c(=S)nc(-c2ccco2)n(C)c1=S | 339 | -5.2% (inactive) | -204% (inactive) | 126 | 0.329 | -0.895 | -0.461 | -2.59% (inactive) | -0.522 (inactive) | -0.000102 (inactive) | 0.00396 (inactive) | inactive | 28.5% (inactive)
CCCCCNC(=O)C(C#N)c1nc2ccccc2nc1N1CC(C)OC(C)C1 (stereo not drawn) | 366 | -5.7% (inactive) | -192% (inactive) | 130 | 1.56 | -0.566 | -0.352 | 19.4% (inactive) | -0.482 (inactive) | -8.1e-05 (inactive) | 0.00502 (inactive) | inactive | -1.81% (inactive)
COC(=O)c1ccc(Cn2c(O)c(N=O)c3ccccc32)o1 | 485 | 2% (inactive) | -36.4% (inactive) | 122 | -2.02 | 0.422 | -1.72 | 7.42% (inactive) | -0.493 (inactive) | -7e-05 (inactive) | 0.00432 (inactive) | inactive | -9.22% (inactive)
COCCNc1ncnc2c1cnn2-c1ccc(Cl)cc1 | 534 | -25.3% (inactive) | 11.8% (inactive) | 184 | 1.76 | -0.928 | -0.638 | 23.4% (inactive) | -0.429 (inactive) | -5.8e-05 (inactive) | 0.00652 (inactive) | inactive | 6.55% (inactive)
CCc1nc2n[nH]c(N)c2c2c1CCCC2 | 410 | -3% (inactive) | -224% (inactive) | 194 | 1.38 | -1.2 | -1.94 | 5.42% (inactive) | -0.476 (inactive) | -5.3e-05 (inactive) | 0.00476 (inactive) | inactive; toxic | 2.25% (inactive)
COc1cccc(NC(=O)C2CC(=O)n3cnnc3S2)c1 (stereo not drawn) | 518 | -3.8% (inactive) | 12.1% (inactive) | 177 | 0.777 | -1.1 | -0.46 | 35.7% (inactive) | -0.339 (inactive) | -2.8e-05 (inactive) | 0.00822 (inactive) | inactive | 40.5% (inactive)
CC(C)OCCCNc1ncnc2c1cnn2-c1ccccc1 | 571 | -10.1% (inactive) | 45.3% (inactive) | 117 | 0.477 | 1.09 | -0.0471 | 15.4% (inactive) | -0.377 (inactive) | -5.1e-05 (inactive) | 0.00537 (inactive) | inactive | 18.2% (inactive)
CCN(CC)CCN1C(=O)C(=O)/C(=C(/O)c2c(C)[nH]c(C(=O)OC)c2C)C1c1ccc(OC)cc1 (stereo not drawn) | 733 | -1.5% (inactive) | -75.7% (inactive) | 194 | -0.146 | -0.0149 | 0.967 | 0.671% (inactive) | -0.449 (inactive) | -4e-05 (inactive) | 0.00528 (inactive) | inactive | 18.4% (inactive)
COC(=O)c1sc(NC(=O)c2oc3ccccc3c2C)nc1C | 594 | -0.2% (inactive) | -146% (inactive) | 150 | 0.222 | -0.561 | -0.214 | 25.8% (inactive) | -0.269 (inactive) | -4e-05 (inactive) | 0.00832 (inactive) | inactive | -10.3% (inactive)
CCCC(CCC(=O)Nc1ccc(C(=O)OCC)cc1)C(=O)O (stereo not drawn) | 368 | -0.1% (inactive) | -147% (inactive) | 152 | -0.648 | 0.519 | -0.661 | 20.2% (inactive) | -0.484 (inactive) | -4.5e-05 (inactive) | 0.0051 (inactive) | inactive | -0.026% (inactive)
Cn1c(OCc2cccnc2)nc2c1c(=O)n(Cc1ccccc1)c(=O)n2C | 719 | -11.2% (inactive) | -145% (inactive) | 176 | 1.38 | -0.255 | -1.04 | 25.8% (inactive) | -0.489 (inactive) | -5.3e-05 (inactive) | 0.00844 (inactive) | inactive | 21.1% (inactive)
O=C(NCC(F)(F)F)Nc1nnc(C(F)(F)F)s1 | 731 | 2.9% (inactive) | -80.8% (inactive) | 166 | -0.948 | -0.154 | 0.77 | 27.5% (inactive) | -0.429 (inactive) | -5.4e-05 (inactive) | 0.00508 (inactive) | inactive | -1.99% (inactive)
COC(=O)C(C)Sc1nc2c(c(=O)n(C)c(=O)n2C)n1CCC(C)C (stereo not drawn) | 630 | 0.3% (inactive) | -5.5% (inactive) | 179 | 0.304 | -0.191 | -1.37 | 3.42% (inactive) | -0.42 (inactive) | -1.8e-05 (inactive) | 0.00499 (inactive) | inactive | 4.36% (inactive)
O=C1OC(N2CCN(C/C=C/c3ccccc3)CC2)c2ccccc21 (stereo not drawn) | 390 | -1.2% (inactive) | -65.2% (inactive) | 168 | 0.231 | -0.597 | 0.38 | 14% (inactive) | -0.458 (inactive) | -0.000109 (inactive) | 0.00426 (inactive) | inactive | 28.9% (inactive)
COC(=O)c1sc2nc(N3CCCCC3)c3c(c2c1N)CC(C)(C)N(C)C3 | 365 | -3.8% (inactive) | -114% (inactive) | 173 | -0.314 | 1.33 | 0.691 | 3.42% (inactive) | -0.155 (active) | 8.1e-06 (inactive) | 0.00431 (inactive) | inactive | 7.69% (inactive)
Cc1cc(C)n(C2CCCCC2OC(=O)c2ccccc2)n1 (stereo not drawn) | 526 | -10% (inactive) | -95% (inactive) | 129 | -0.506 | 0.334 | -1.55 | 9.91% (inactive) | -0.381 (inactive) | 2e-06 (inactive) | 0.00464 (inactive) | inactive | -9.73% (inactive)
